{"source": "ChEMBL document CHEMBL2321865", "about": "(J Med Chem, 2013)", "key": {"[1]": {"tested_on": "Mus musculus", "assay": "Antinociceptive activity in CD1 mouse assessed as tail withdrawal latency at 3000 nmol, iv measured after 15 to 60 mins by tail flick test relative to vehicle-treated control", "type": "functional", "method_in_brief": "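Male CD-1 mice, lightly isoflurane-anaesthetised, given tail-vein injection at 5 mL/kg. Tail-flick latency to radiant heat focused 3-4 cm from the tail tip, cut-off 15 s. Baseline is the mean of three readings; readings at 15-180 min; expressed as %MPE. Mean ± S.E.M.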"}, "[2]": {"tested_on": "Mus musculus", "assay": "Antinociceptive activity in CD1 mouse assessed as paw licking and jumping latency at 0.6 nmol, icv measured after 15 to 30 mins by hot plate test", "type": "functional, organism-based", "method_in_brief": "(§1)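 Male CD-1 mice, 25-30 g, lightly isoflurane-anaesthetised; i.c.v. injection 2 mm caudal, 2 mm lateral to bregma, 3 mm deep, 5 µL. Hot plate held at 55.0 °C; latency to paw lick or jump, cut-off 60 s. Baseline is the mean of three readings 15 min apart. Latencies taken at 15-120 min after dosing and expressed as %MPE.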"}, "[3]": {"tested_on": "Mus musculus", "assay": "Antinociceptive activity in CD1 mouse assessed as paw licking and jumping latency at 0.6 nmol, icv measured after 30 to 45 mins by hot plate test relative to vehicle-treated control", "type": "functional", "method_in_brief": "as §1"}, "[4]": {"tested_on": "Mus musculus", "assay": "Antinociceptive activity in CD1 mouse assessed as paw licking and jumping latency at 3000 nmol, iv measured after 15 to 60 mins by hot plate test relative to vehicle-treated control", "type": "functional", "method_in_brief": "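Male CD-1 mice, 25-30 g, lightly isoflurane-anaesthetised, dosed into the tail vein at 5 mL/kg. Hot plate at 55.0 °C; latency to paw lick or jump, cut-off 60 s. Baseline is the mean of three readings 15 min apart; readings to 180 min. %MPE = (post-drug − baseline)/(cut-off − baseline)×100. Mean ± S.E.M.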"}, "[5]": {"tested_on": "Mus musculus", "assay": "Antinociceptive activity in CD1 mouse assessed as tail withdrawal latency at 0.6 nmol, icv measured after 15 to 30 mins by tail flick test", "type": "functional, organism-based", "method_in_brief": "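Male CD-1 mice given i.c.v. injection (5 µL; 2 mm caudal, 2 mm lateral to bregma, 3 mm deep) under light isoflurane. Radiant heat focused 3-4 cm from the tail tip; withdrawal latency recorded, cut-off 15 s. Baseline is the mean of three readings 15 min apart; readings at 15-120 min; %MPE.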"}, "[6]": {"target": "Delta-type opioid receptor (Mus musculus, UniProt P32300)", "sequence (P32300 whole entry)": "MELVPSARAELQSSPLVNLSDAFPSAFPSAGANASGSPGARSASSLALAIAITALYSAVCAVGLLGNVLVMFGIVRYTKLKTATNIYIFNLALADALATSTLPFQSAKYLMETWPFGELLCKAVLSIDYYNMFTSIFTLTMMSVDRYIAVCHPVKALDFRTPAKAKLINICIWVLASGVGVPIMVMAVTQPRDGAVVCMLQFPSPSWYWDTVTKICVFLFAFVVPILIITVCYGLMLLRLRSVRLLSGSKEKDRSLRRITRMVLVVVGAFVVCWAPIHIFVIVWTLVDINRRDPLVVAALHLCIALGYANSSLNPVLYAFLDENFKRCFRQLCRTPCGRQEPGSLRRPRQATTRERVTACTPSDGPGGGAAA", "assay": "Inhibition of DOR in ICR mouse vas deferens assessed as inhibition of electrically-stimulated muscle contraction after 3 mins", "set-up": "species or system Muscle tissue", "method_in_brief": "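Vas deferens from male ICR mice, 25-30 g, in Mg-free Krebs at 37 °C under 95% O₂/5% CO₂. Transmural stimulation at 0.1 Hz, 2.0 ms pulses, supramaximal voltage. Cumulative curves over five to seven concentrations; inhibition read 3 min after each addition. IC₅₀ from a Hill fit, at least four assays.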"}, "[7]": {"target": "Mu-type opioid receptor (Cavia porcellus, UniProt P97266)", "sequence (P97266 whole entry)": "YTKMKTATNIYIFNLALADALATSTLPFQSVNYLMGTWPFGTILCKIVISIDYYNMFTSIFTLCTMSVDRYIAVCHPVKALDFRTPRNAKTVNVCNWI", "assay": "Inhibition of MOR in Hartley guinea pig ileum longitudinal muscle myenteric plexus assessed as inhibition of electrically-stimulated muscle contraction after 3 mins", "type": "tissue-based", "method_in_brief": "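Longitudinal muscle-myenteric plexus strips from male Hartley guinea pigs (150-400 g) in oxygenated Krebs at 37 °C. Stimulated at 0.1 Hz, 0.4 ms pulses, supramaximal voltage. […] IC₅₀ by Hill fit, at least four assays.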"}, "[8]": {"target": "Delta-type opioid receptor (Rattus norvegicus, UniProt P33533)", "sequence (P33533 whole entry)": "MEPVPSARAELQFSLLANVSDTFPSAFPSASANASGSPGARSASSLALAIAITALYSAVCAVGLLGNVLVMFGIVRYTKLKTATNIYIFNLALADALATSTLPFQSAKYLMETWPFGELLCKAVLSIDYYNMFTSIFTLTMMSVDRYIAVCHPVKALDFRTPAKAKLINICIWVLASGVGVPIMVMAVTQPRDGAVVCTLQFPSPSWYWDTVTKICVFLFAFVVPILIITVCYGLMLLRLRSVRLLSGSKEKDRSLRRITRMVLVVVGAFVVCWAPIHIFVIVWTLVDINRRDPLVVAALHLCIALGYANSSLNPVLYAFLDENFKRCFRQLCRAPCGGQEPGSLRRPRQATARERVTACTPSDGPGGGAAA", "assay": "Displacement of [3H]Deltorphin from DOR in Sprague-Dawley rat brain membrane after 180 mins by scintillation counting analysis", "type": "cell membranes", "method_in_brief": "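Whole brain homogenate from male Sprague-Dawley rats, pre-incubated 30 min at 25 °C to remove endogenous opioids. Six to seven test concentrations; rapid filtration; nonlinear least-squares fit; at least two assays, each in duplicate.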"}}, "note": "Calls of active or inactive are those of the source.", "data": [{"smiles": "C[C@@H](NC(=O)[C@@H](N)Cc1ccc(O)cc1)C(=O)NCC(=O)N[C@@H](Cc1ccccc1)C(=O)NNC(=O)[C@H](Cc1ccccc1)NC(=O)CNC(=O)[C@@H](C)NC(=O)[C@@H](N)Cc1ccc(O)cc1", "note": "[BIPHALIN]", "values": [{"measurement": "Activity", "setting": "[1]", "value": "Active"}, {"measurement": "Activity", "setting": "[2]", "value": "Active"}, {"measurement": "MPE", "setting": "[3]", "value": 100, "unit": "%"}, {"measurement": "Activity", "setting": "[4]", "value": "Active"}, {"measurement": "Activity", "setting": "[5]", "value": "Active"}]}, {"smiles": "C[C@@H](NC(=O)C[C@@H](N)Cc1ccc(O)cc1)C(=O)NCC(=O)N[C@@H](Cc1ccccc1)C(=O)N[C@H](CC(=O)N[C@H](C)C(=O)NCC(=O)N[C@@H](Cc1ccccc1)C(N)=O)Cc1ccc(O)cc1", "values": [{"measurement": "IC50", "setting": "[6]", "value": 0.71, "unit": "µM"}, {"measurement": "IC50", "setting": "[7]", "value": 0.67, "unit": "µM"}, {"measurement": "Ki", "setting": "[8]", "value": 0.48, "unit": "µM"}]}]}
